{"data": "Experimental data from different studies", "effect on": "cell growth or viability", "note": "Lines come from different studies, so protocols differ."}
{"Structure (SMILES)": "CCOC(=O)C1=C(N)N(c2ccc(C(=O)OCC)cc2)C(O)=C(C#N)C12C(=O)Nc1ccccc12 (stereo not shown)", "cell line": "HepG2", "method": "MTT", "tested at": "25 µM", "time": "24 h", "measurement": "viability", "result": "26.3%"}
{"Structure (SMILES)": "CC[C@H](C)[C@H](N)C(=O)O[C@]1(CC)C(=O)OCc2c1cc1n(c2=O)Cc2cc3cc4c(cc3nc2-1)OCO4", "cell line": "HepG2", "method": "MTT", "measurement": "IC50", "result": "0.098 µM"}
{"Structure (SMILES)": "N.N.[Cl][Pt][Cl]", "cell line": "A-431", "method": "MTT", "time": "24 h", "setting": "dark", "measurement": "IC50", "result": "40.1 µM"}
{"Structure (SMILES)": "N.N.[Cl][Pt][Cl]", "cell line": "HepG2", "method": "MTT", "tested at": "20 µM", "measurement": "inhibition", "result": "88.5%"}
{"Structure (SMILES)": "O=C1[O][Pt]2([NH][C@@H]3CCCC[C@H]3[NH]2)[O]C1=O", "cell line": "PNT2", "method": "MTT", "time": "96 h", "measurement": "IC50", "result": "1.3 µM"}
{"Structure (SMILES)": "CCC1(OC(=O)C(C)c2ccc3cc(OC)ccc3c2)C(=O)OCc2c1cc1n(c2=O)Cc2cc3cc4c(cc3nc2-1)OCO4 (stereo not shown)", "cell line": "HepG2", "method": "MTT", "measurement": "IC50", "result": "3.5 µM"}
{"Structure (SMILES)": "CC1=C(O)C(=O)C=C2C1=CC=C1[C@@]2(C)CC[C@@]2(C)[C@@H]3C[C@](C)(C(=O)O)CC[C@]3(C)CC[C@]12C", "cell line": "Huh-7", "method": "MTT", "tested at": "20 µM", "measurement": "inhibition", "result": "77.3%"}
{"Structure (SMILES)": "CC[C@@]1(OC(=O)CN)C(=O)OCc2c1cc1n(c2=O)Cc2cc3cc4c(cc3nc2-1)OCO4", "cell line": "HepG2", "method": "MTT", "measurement": "IC50", "result": "0.025 µM"}
{"Structure (SMILES)": "N[C@@H](Cc1ccc(N(CCCl)CCCl)cc1)C(=O)O", "cell line": "HepG2", "method": "CCK-8", "time": "48 h", "measurement": "IC50", "result": "36.5 µM"}
{"Structure (SMILES)": "N.N.[Cl][Pt][Cl]", "cell line": "HEK-293T", "method": "XTT", "time": "24 h", "measurement": "IC50", "result": "64.4 µM"}
{"Structure (SMILES)": "CCCc1cc(=O)n2nc(NCc3c(F)cc(Cl)cc3F)c(C#N)c2[nH]1", "cell line": "HCC33", "method": "ATP luminescence", "time": "72 h", "measurement": "IC50", "result": "> 50 µM"}
{"Structure (SMILES)": "CC[C@@]1(OC(=O)[C@@H](N)CCCCN)C(=O)OCc2c1cc1n(c2=O)Cc2cc3cc4c(cc3nc2-1)OCO4", "cell line": "HepG2", "method": "MTT", "measurement": "IC50", "result": "0.035 µM"}
{"Structure (SMILES)": "[N-]=[N+]=[N-]", "cell line": "A-431", "method": "MTT", "time": "3 h", "measurement": "IC50", "result": "> 100 µM"}
